Source: ChEMBL document CHEMBL1123839, “5-Acyl-3-substituted-benzofuran-2(3H)-ones as potential antiinflammatory agents” (1987)

Experiments:
Format in all cases: functional
Cavia porcellus [1] = species: Cavia porcellus; test: Tested for effect on the production of Lipoxygenase (LO) metabolite, 5-HETE in guinea pig peritoneal polymorphonuclear neutrophils at 30 uM concentration
Procedure, shortened: (§1)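 Guinea pig peritoneal PMNs were incubated with [14C]arachidonic acid and stimulated with calcium ionophore A23187. Compounds were tested at 30 μM in 0.1 N NaOH–Krebs Ringer bicarbonate buffer. Radiolabeled cyclooxygenase and lipoxygenase products were identified by HPLC and GC-MS, separated by TLC and quantified by automatic scanning.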

Rattus norvegicus [2] = test: Antiinflammatory activity was assessed by the ability to improve the adjuvant induced arthritis in right primary lesion in rats at oral doses, 33 mg/kg (volume change in the injected paw measured from day 0 to day 8)
Procedure, shortened: (§2)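 Female Sprague–Dawley rats (150–170 g), six per group. Arthritis induced by subcutaneous plantar injection of 0.125 mg killed tubercle bacillus in liquid paraffin into the right hind paw. Dosing was 33 mg/kg orally, daily for 14 days, starting the day before adjuvant. Paw volumes were measured by mercury plethysmography every 2–3 days over 18 days. Primary lesion: right paw, days 0–8. Secondary lesions: right and left (uninjected) paws, days 9–18. Areas under the time-course curves were compared with controls by ANOVA.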

Rattus norvegicus [3] = test: Ability to improve the adjuvant induced arthritis in right secondary lesion in rats at oral doses, 33 mg/kg; procedure, shortened: as §2
Cavia porcellus [4] = species: Cavia porcellus; test: Tested for effect on the production of cyclooxygenase (COX) metabolite, TXB2 of arachidonic acid in guinea pig peritoneal polymorphonuclear neutrophils at 30 uM concentration; procedure, shortened: as §1
Cavia porcellus [5] = species: Cavia porcellus; test: Tested for effect on the production of cyclooxygenase (COX) metabolite, PGE-2 (prostaglandin E2) of arachidonic acid in guinea pig peritoneal polymorphonuclear neutrophils at 30 uM concentration; procedure, shortened: as §1
Cavia porcellus [6] = species: Cavia porcellus; test: Tested for effect on the production of cyclooxygenase (COX) metabolite, PGF2-alpha (prostaglandin F2-alpha) of arachidonic acid in guinea pig peritoneal polymorphonuclear neutrophils at 30 uM concentration; procedure, shortened: as §1
Rattus norvegicus [7] = species: Rattus norvegicus; test: Antiinflammatory activity was assessed improvement of adjuvant induced arthritis in rats, determined by joint mobility of the paw; design: concentration or dose not given beside the values
Procedure, shortened: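 Adjuvant arthritis was induced in female Sprague–Dawley rats (150–170 g, groups of six) by right-hind-paw plantar injection of killed tubercle bacillus in paraffin. Treatment was 33 mg/kg orally, daily for 14 days, starting the day before adjuvant. Joint involvement was scored as the angle through which the hind paws moved easily, given as percent change versus nontreated controls.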

Cavia porcellus [8] = species: Cavia porcellus; test: Tested for effect on the production of Lipoxygenase (LO) metabolite, 5,12-diHETE in guinea pig peritoneal polymorphonuclear neutrophils at 30 uM concentration; procedure, shortened: as §1
Rattus norvegicus [9] = test: Antiinflammatory activity was assessed by the ability to improve the adjuvant induced arthritis in left secondary lesion in rats at oral doses, 33 mg/kg (volume change in the injected paw measured from day 9 to day 18)

Structure (SMILES) | Reduction (Cavia porcellus [1]) | Reduction (Rattus norvegicus [2]) | Reduction (Rattus norvegicus [3]) | Reduction (Cavia porcellus [4]) | Reduction (Cavia porcellus [5]) | Reduction (Cavia porcellus [6]) | Reduction (Rattus norvegicus [7]) | Reduction (Cavia porcellus [8]) | Reduction (Rattus norvegicus [9])
Cc1ccc(C(=O)c2ccc(O)c(C(C)C(=O)O)c2)s1 (stereo not drawn) | -69% | 13% | 11% | 82% | 54% | 49% | -16% | -36% | 29%
CCCC(C(=O)O)c1cc(C(=O)c2cccs2)ccc1O (stereo not drawn) | -33% | 26% | 30% | 86% | 87% | 50% | 33% | -42% | 52%
O=C1Oc2ccc(C(=O)c3cccs3)cc2/C1=C/c1ccc(C(F)(F)F)cc1 | 67% | 3% | 19% | 95% | 79% | 67% | 4% | 68% | 15%
CCC(CC)(C(=O)O)c1cc(C(=O)c2cccs2)ccc1OC | – | -11% | 16% | – | – | – | 42% | – | 42%
Cc1ccc(C(=O)c2ccc3c(c2)C(C)C(=O)O3)s1 (stereo not drawn) | -3% | 10% | 19% | 86% | 65% | 28% | 15% | 15% | 36%
CC(C)(C)c1cc(/C=C2\C(=O)Oc3ccc(C(=O)c4cccs4)cc32)cc(C(C)(C)C)c1O | -11% | -28% | -7% | 26% | -14% | 6% | 17% | -8% | 8%
C=CCc1cc(C(=O)c2cccs2)cc2c1OC(=O)C2C (stereo not drawn) | 14% | 1% | 6% | 93% | 88% | 77% | 5% | -24% | 17%
CCC(C(=O)O)c1cc(C(=O)c2cccs2)ccc1O (stereo not drawn) | 16% | 20% | 64% | 92% | – | 65% | 60% | -33% | 76%
O=C(O)/C(=C\c1ccccc1)c1cc(C(=O)c2cccs2)ccc1O | – | 15% | 11% | – | – | – | 5% | – | -15%
CC(C)(C(=O)O)c1cc(C(=O)c2cccs2)ccc1O | -20% | 4% | 20% | 90% | 80% | 55% | 26% | -23% | 46%
CCCCC(C(=O)O)c1cc(C(=O)c2cccs2)ccc1O (stereo not drawn) | 60% | 5% | 29% | 64% | 44% | 51% | 14% | 60% | 53%
COc1ccc(C(=O)c2ccc(O)c(C(C)C(=O)O)c2)cc1 (stereo not drawn) | 5% | 12% | 31% | 89% | – | 58% | 7% | -10% | 22%
CC1C(=O)Oc2ccc(C(=O)c3ccc(F)cc3)cc21 (stereo not drawn) | 6% | 5% | 10% | 76% | 46% | 47% | -1% | -25% | 31%
CC1C(=O)Oc2ccc(C(=O)c3ccco3)cc21 (stereo not drawn) | 20% | -5% | 12% | 81% | 81% | – | 2% | 3% | 25%
